From ChEMBL document CHEMBL4316629, “Discovery of 1,3-diphenyl-1H-pyrazole derivatives containing rhodanine-3-alkanoic acid groups as potential PTP1B inhibitors” (Bioorg Med Chem Lett, 2019)
Each block holds one molecule with its values, some of them ahead of it. The source made the active and inactive calls. The calls are words filed in the database; no cut-off is given here.

How the values were obtained:
[1] = biological target: T1, Tyrosine-protein phosphatase non-receptor type 6 (Homo sapiens, UniProt P29350); test: Inhibition of SHP1 (unknown origin) using pNPP as substrate
Procedure, shortened: (§1)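 Same pNPP-substrate phosphatase assay as for PTP1B, applied for selectivity. Compounds were first screened at 20 μg/mL, then tested over a dose range. IC50 was obtained by regression analysis and reported as mean ± SD of three replications. Oleanolic acid served as the positive control.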

Homo sapiens = species: Homo sapiens; test: Selectivity index, ratio of IC50 for inhibition of TCPTP (unknown origin) using pNPP as substrate to IC50 for inhibition of PTP1B (unknown origin) using pNPP as substrate
Procedure, shortened: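 Both TCPTP and PTP1B IC50 values were measured by the same pNPP hydrolysis assay, derived by regression from triplicate dose-response data. The index is the TCPTP IC50 divided by the PTP1B IC50.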

[2] = biological target: T2, Tyrosine-protein phosphatase non-receptor type 11 (Homo sapiens, UniProt Q06124); test: Inhibition of SHP2 (unknown origin) using pNPP as substrate; procedure, shortened: as §1
T2 sequence (Q06124 whole entry): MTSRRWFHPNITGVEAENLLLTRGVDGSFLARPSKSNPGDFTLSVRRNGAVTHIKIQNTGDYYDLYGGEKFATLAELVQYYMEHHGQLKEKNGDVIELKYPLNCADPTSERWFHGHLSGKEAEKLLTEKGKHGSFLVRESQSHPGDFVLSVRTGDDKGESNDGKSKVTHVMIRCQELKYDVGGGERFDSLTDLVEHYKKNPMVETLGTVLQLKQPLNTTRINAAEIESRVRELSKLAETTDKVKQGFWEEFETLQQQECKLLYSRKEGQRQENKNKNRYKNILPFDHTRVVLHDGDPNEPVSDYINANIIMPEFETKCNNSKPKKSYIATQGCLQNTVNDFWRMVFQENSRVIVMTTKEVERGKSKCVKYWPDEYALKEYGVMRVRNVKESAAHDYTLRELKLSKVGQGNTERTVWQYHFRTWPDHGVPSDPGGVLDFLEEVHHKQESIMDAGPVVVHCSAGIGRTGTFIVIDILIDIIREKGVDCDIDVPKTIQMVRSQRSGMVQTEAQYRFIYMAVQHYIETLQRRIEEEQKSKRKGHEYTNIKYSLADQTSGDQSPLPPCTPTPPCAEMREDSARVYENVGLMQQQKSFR

[3] = biological target: T3, M-phase inducer phosphatase 2 (Homo sapiens, UniProt P30305); test: Inhibition of CDC25B (unknown origin) using pNPP as substrate; procedure, shortened: as §1
T3 sequence (P30305 whole entry): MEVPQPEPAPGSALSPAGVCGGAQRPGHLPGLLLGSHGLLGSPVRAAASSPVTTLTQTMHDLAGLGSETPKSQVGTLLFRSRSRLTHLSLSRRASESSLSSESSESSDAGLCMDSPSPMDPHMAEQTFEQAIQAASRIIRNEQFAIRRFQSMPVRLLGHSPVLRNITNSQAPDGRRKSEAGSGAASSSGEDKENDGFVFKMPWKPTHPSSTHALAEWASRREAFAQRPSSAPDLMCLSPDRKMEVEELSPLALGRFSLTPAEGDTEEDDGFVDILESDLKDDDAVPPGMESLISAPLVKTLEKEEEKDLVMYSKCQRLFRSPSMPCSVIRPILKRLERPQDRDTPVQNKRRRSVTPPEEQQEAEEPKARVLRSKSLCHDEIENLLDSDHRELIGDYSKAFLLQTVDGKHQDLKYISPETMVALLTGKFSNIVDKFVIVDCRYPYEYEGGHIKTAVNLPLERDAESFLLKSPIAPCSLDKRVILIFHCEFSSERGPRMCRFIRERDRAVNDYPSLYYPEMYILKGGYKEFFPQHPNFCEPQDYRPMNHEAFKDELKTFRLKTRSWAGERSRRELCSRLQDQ

[4] = biological target: Receptor-type tyrosine-protein phosphatase F (Homo sapiens) (UniProt P10586); test: Inhibition of LAR (unknown origin) at 20 ug/ml using pNPP as substrate
Procedure, shortened: (§2)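 Single-point screen at 20 µg/mL of compound against each phosphatase (LAR, SHP-1, SHP-2), with pNPP hydrolysis as the read-out.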

[5] = biological target: T4, Tyrosine-protein phosphatase non-receptor type 1 (Homo sapiens, UniProt P18031); test: Inhibition of PTP1B (unknown origin) using pNPP as substrate
T4 sequence (P18031 whole entry): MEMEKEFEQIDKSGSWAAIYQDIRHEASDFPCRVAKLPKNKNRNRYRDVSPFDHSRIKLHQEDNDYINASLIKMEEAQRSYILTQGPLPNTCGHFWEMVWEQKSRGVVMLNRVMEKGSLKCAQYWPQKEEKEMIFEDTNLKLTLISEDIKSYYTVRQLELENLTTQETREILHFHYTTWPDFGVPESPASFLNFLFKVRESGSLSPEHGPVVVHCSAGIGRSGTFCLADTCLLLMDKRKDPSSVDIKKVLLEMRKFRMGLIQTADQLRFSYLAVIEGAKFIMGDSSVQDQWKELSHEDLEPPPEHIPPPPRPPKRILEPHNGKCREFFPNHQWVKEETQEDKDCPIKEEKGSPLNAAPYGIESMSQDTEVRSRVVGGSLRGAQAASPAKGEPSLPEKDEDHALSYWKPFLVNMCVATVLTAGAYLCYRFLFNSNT

[6] = biological target: T5, Tyrosine-protein phosphatase non-receptor type 2 (Homo sapiens, UniProt P17706); test: Inhibition of TCPTP (unknown origin) using pNPP as substrate
T5 sequence (P17706 whole entry): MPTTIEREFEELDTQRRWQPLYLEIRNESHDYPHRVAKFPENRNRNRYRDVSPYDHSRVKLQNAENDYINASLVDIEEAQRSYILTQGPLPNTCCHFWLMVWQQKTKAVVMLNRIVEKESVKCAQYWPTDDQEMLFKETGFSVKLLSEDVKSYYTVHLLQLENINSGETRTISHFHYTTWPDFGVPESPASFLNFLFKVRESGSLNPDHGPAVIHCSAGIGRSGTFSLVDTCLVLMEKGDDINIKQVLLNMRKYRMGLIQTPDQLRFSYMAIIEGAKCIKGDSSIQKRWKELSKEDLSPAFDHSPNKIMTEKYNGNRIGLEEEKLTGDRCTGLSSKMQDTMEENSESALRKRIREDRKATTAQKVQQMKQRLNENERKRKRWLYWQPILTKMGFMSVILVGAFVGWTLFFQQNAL

[7] = biological target: T4, Tyrosine-protein phosphatase non-receptor type 1; test: Competitive type inhibition of PTP1B (unknown origin) using pNPP as substrate by Lineweaver-Burk plot analysis
[8] = biological target: T6, Tyrosine-protein phosphatase non-receptor type 1 (Homo sapiens) (UniProt P18031); test: Time dependent inhibition of PTP1B (unknown origin) using pNPP as substrate
T6 sequence (whole entry): T4 sequence (P18031 whole entry)

[9] = biological target: T1, Tyrosine-protein phosphatase non-receptor type 6; test: Inhibition of SHP1 (unknown origin) at 20 ug/ml using pNPP as substrate; procedure, shortened: as §2
[10] = biological target: T7, Tyrosine-protein phosphatase non-receptor type 11 (Homo sapiens) (UniProt Q06124); test: Inhibition of SHP2 (unknown origin) at 20 ug/ml using pNPP as substrate; procedure, shortened: as §2
T7 sequence (whole entry): T2 sequence (Q06124 whole entry)

[11] = biological target: T6, Tyrosine-protein phosphatase non-receptor type 1 (Homo sapiens); test: Potency index, ratio of IC50 for oleanolic acid to IC50 for test compound for inhibition of PTP1B (unknown origin) using pNPP as substrate
Procedure, shortened: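 Both IC50 values come from dose-response inhibition of PTP1B with pNPP as substrate, fitted by regression (mean ± SD, n = 3). The ratio divides the IC50 of the reference PTP1B inhibitor by that of the test compound.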

Sequence of Receptor-type tyrosine-protein phosphatase F (Homo sapiens) (P10586 whole entry): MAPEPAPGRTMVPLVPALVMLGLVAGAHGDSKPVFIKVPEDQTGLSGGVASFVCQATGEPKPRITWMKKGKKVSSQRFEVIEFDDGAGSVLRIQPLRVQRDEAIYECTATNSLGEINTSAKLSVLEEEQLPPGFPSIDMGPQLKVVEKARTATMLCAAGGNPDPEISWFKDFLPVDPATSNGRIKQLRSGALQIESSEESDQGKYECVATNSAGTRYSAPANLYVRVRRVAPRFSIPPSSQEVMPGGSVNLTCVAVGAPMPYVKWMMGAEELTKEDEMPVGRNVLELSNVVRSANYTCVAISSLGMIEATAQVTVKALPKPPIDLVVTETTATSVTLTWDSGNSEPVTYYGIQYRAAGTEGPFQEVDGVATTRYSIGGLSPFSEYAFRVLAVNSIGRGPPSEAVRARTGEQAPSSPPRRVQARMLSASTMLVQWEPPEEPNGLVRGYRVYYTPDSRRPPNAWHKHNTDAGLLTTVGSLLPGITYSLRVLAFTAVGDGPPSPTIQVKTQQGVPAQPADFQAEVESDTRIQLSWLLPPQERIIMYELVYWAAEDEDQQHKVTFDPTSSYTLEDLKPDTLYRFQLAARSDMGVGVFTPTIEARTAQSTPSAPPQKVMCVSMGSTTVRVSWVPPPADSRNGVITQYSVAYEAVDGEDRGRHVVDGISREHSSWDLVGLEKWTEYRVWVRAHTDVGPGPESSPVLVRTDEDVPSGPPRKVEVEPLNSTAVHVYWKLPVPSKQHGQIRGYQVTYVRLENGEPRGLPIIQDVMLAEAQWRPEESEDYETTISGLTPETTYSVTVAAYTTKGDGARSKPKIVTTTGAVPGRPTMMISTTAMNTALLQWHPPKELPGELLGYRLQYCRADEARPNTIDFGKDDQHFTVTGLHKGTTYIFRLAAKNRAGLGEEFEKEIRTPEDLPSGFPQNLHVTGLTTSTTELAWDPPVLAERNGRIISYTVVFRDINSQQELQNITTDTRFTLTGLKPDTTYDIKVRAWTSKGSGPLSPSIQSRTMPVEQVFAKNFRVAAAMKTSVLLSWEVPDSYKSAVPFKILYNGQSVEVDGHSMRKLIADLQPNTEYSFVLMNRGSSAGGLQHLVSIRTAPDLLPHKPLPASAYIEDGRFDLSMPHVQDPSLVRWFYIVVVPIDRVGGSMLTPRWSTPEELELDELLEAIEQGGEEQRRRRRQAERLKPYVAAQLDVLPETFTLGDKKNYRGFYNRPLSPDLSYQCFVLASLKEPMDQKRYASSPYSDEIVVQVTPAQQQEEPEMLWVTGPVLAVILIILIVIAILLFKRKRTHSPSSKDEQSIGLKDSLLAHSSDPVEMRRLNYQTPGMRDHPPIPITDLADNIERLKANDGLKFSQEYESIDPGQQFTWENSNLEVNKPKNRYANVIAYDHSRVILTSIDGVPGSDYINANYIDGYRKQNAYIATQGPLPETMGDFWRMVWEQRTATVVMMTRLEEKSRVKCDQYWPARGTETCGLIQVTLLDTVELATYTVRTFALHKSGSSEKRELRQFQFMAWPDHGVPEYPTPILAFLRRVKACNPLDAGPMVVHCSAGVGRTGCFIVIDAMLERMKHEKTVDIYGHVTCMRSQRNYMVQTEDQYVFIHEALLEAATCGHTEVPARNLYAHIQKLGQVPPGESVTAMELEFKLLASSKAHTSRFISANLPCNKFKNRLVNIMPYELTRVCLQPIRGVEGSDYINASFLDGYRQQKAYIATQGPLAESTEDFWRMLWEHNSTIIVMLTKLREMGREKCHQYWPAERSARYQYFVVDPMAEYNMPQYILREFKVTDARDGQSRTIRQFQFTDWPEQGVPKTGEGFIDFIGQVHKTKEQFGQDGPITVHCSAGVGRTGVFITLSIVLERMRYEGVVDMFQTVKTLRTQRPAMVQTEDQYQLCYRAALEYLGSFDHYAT
T1 sequence (P29350 whole entry): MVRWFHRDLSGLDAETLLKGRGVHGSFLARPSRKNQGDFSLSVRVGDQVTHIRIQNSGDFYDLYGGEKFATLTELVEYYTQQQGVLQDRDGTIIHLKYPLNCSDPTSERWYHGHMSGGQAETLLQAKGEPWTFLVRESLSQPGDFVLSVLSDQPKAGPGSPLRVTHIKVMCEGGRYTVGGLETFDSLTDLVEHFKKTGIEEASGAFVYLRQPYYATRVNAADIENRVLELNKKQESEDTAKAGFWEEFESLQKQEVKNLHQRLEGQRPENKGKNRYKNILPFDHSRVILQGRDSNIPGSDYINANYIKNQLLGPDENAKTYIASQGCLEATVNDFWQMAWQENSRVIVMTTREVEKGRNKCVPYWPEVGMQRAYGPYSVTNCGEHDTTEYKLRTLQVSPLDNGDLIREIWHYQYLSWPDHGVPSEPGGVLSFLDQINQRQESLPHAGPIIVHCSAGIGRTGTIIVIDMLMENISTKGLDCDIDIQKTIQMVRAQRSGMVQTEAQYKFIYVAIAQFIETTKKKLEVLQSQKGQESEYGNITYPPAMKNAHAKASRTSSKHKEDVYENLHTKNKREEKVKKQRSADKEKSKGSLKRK

IC50 [1]: 16.8 µM
Ratio IC50 (Homo sapiens): 2 to 9
IC50 [2]: 16.7 µM
IC50 [3]: 13.7 µM
inhibition [4]: inactive
IC50 [5]: 3.56 µM
IC50 [6]: 12.7 µM
Structure (SMILES): O=C(O)[C@@H](Cc1ccccc1)N1C(=O)/C(=C/c2cn(-c3ccccc3)nc2-c2ccc(Cl)cc2Cl)SC1=S

Ki [7]: 0.31 µM
Ratio IC50 (Homo sapiens): 2 to 9
TDI [8]: inactive
inhibition [9]: inactive
inhibition [10]: inactive
IC50 [3]: 28.1 µM
Ratio IC50 [11]: 2.5
inhibition [4]: inactive
IC50 [5]: 0.67 µM
IC50 [6]: 5.77 µM
Structure (SMILES): O=C(O)CCCCN1C(=O)/C(=C/c2cn(-c3ccccc3)nc2-c2ccc(Cl)cc2Cl)SC1=S

IC50 [5]: 3.57 µM
Structure (SMILES): O=C(O)[C@@H](Cc1ccccc1)N1C(=O)/C(=C/c2cn(-c3ccccc3)nc2-c2ccc([N+](=O)[O-])cc2)SC1=S

Ratio IC50 (Homo sapiens): 2 to 9
inhibition [9]: inactive
inhibition [10]: inactive
IC50 [3]: 10.9 µM
inhibition [4]: inactive
IC50 [5]: 1.35 µM
IC50 [6]: 5.63 µM
Structure (SMILES): O=C(O)CCCCCN1C(=O)/C(=C/c2cn(-c3ccccc3)nc2-c2ccc(Cl)cc2Cl)SC1=S

Ratio IC50 (Homo sapiens): 2 to 9
inhibition [9]: inactive
inhibition [10]: inactive
IC50 [3]: 17.1 µM
inhibition [4]: inactive
IC50 [5]: 7.93 µM
IC50 [6]: 14 µM
Structure (SMILES): O=C(O)CCN1C(=O)/C(=C/c2cn(-c3ccccc3)nc2-c2ccc(Cl)cc2Cl)SC1=S

IC50 [5]: 6.37 µM
Structure (SMILES): O=C(O)[C@@H](Cc1ccccc1)N1C(=O)/C(=C/c2cn(-c3ccccc3)nc2-c2ccccc2)SC1=S

IC50 [5]: 14.7 µM
Structure (SMILES): Cc1ccc(-c2nn(-c3ccccc3)cc2/C=C2\SC(=S)N(CC(=O)O)C2=O)cc1

IC50 [5]: 2.1 µM
Structure (SMILES): O=C(O)[C@@H](Cc1ccccc1)N1C(=O)/C(=C/c2cn(-c3ccccc3)nc2-c2ccc(Cl)cc2)SC1=S

IC50 [5]: 2.2 µM
Structure (SMILES): O=C(O)CCCCN1C(=O)/C(=C/c2cn(-c3ccccc3)nc2-c2ccc(Cl)cc2)SC1=S

IC50 [5]: 1.85 µM
Structure (SMILES): O=C(O)CCCCCN1C(=O)/C(=C/c2cn(-c3ccccc3)nc2-c2ccc(Cl)cc2)SC1=S

Ratio IC50 (Homo sapiens): 2 to 9
inhibition [9]: inactive
inhibition [10]: inactive
IC50 [3]: 13.8 µM
inhibition [4]: inactive
IC50 [5]: 3.66 µM
IC50 [6]: 9.18 µM
Structure (SMILES): O=C(O)CCCN1C(=O)/C(=C/c2cn(-c3ccccc3)nc2-c2ccc(Cl)cc2Cl)SC1=S

IC50 [5]: 6.58 µM
Structure (SMILES): O=C(O)CCN1C(=O)/C(=C/c2cn(-c3ccccc3)nc2-c2ccc(Cl)cc2)SC1=S

IC50 [5]: 12.1 µM
Structure (SMILES): O=C(O)CN1C(=O)/C(=C/c2cn(-c3ccccc3)nc2-c2cccc(Br)c2)SC1=S

IC50 [5]: 2.27 µM
Structure (SMILES): O=C(O)CCCN1C(=O)/C(=C/c2cn(-c3ccccc3)nc2-c2ccc(Cl)cc2)SC1=S

IC50 [5]: 2.05 µM
Structure (SMILES): Cc1ccc(-c2nn(-c3ccccc3)cc2/C=C2\SC(=S)N([C@H](Cc3ccccc3)C(=O)O)C2=O)cc1

IC50 [5]: 7.09 µM
Structure (SMILES): COc1ccc(-c2nn(-c3ccccc3)cc2/C=C2\SC(=S)N([C@H](Cc3ccccc3)C(=O)O)C2=O)cc1

IC50 [5]: 24.6 µM
Structure (SMILES): COc1ccccc1-c1nn(-c2ccccc2)cc1/C=C1\SC(=S)N(CC(=O)O)C1=O

IC50 [1]: 24.5 µM
Ratio IC50 (Homo sapiens): 2 to 9
IC50 [2]: 20.9 µM
IC50 [3]: 11.3 µM
inhibition [4]: inactive
IC50 [5]: 4.78 µM
IC50 [6]: 7.91 µM
Structure (SMILES): O=C(O)CN1C(=O)/C(=C/c2cn(-c3ccccc3)nc2-c2ccc3ccccc3c2)SC1=S

IC50 [5]: 6.3 µM
Structure (SMILES): COc1ccccc1-c1nn(-c2ccccc2)cc1/C=C1\SC(=S)N([C@H](Cc2ccccc2)C(=O)O)C1=O

IC50 [5]: 13.2 µM
Structure (SMILES): O=C(O)CN1C(=O)/C(=C/c2cn(-c3ccccc3)nc2-c2cccc(Cl)c2)SC1=S

IC50 [5]: 4.42 µM
Structure (SMILES): O=C(O)[C@@H](Cc1ccccc1)N1C(=O)/C(=C/c2cn(-c3ccccc3)nc2-c2ccc(Br)cc2)SC1=S

IC50 [5]: 2.76 µM
Structure (SMILES): O=C(O)[C@@H](Cc1ccccc1)N1C(=O)/C(=C/c2cn(-c3ccccc3)nc2-c2cccc(Br)c2)SC1=S

Ki [7]: 0.7 µM
Ratio IC50 (Homo sapiens): 2 to 9
TDI [8]: inactive
inhibition [9]: inactive
inhibition [10]: inactive
IC50 [3]: 6.12 µM
inhibition [4]: inactive
IC50 [5]: 1.81 µM
IC50 [6]: 4.61 µM
Structure (SMILES): O=C(O)[C@@H](Cc1ccccc1)N1C(=O)/C(=C/c2cn(-c3ccccc3)nc2-c2ccc3ccccc3c2)SC1=S

IC50 [5]: 9.24 µM
Structure (SMILES): O=C(O)CN1C(=O)/C(=C/c2cn(-c3ccccc3)nc2-c2ccc([N+](=O)[O-])cc2)SC1=S

IC50 [5]: 4.89 µM
Structure (SMILES): O=C(O)[C@@H](Cc1ccccc1)N1C(=O)/C(=C/c2cn(-c3ccccc3)nc2-c2ccccc2Cl)SC1=S

IC50 [5]: 4.95 µM
Structure (SMILES): COc1cccc(-c2nn(-c3ccccc3)cc2/C=C2\SC(=S)N([C@H](Cc3ccccc3)C(=O)O)C2=O)c1

IC50 [5]: 14.2 µM
Structure (SMILES): O=C(O)CN1C(=O)/C(=C/c2cn(-c3ccccc3)nc2-c2ccc(Br)cc2)SC1=S
